Experimental findings from ChEMBL document CHEMBL4229363, “Design and synthesis of aryloxypropanolamine as β3-adrenergic receptor antagonist in cancer and lipolysis” (Eur J Med Chem, 2018) are described below.

The target of test [1] is T1, Beta-3 adrenergic receptor (Homo sapiens, UniProt P13945). The experiment in a line: Antagonist activity at human beta3 adrenergic receptor expressed in HEK293 cells co-expressing Galpha16 assessed as inhibition of isoproterenol-induced intercellular calcium mobilization pre-incubated for 10 mins before isoproterenol addition by Fluo-4AM dye-based fluorescence assay. The format is functional, cell-based. The note with it: read-out: EC50 (the source's name). In outline:
(§1)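 HEK293 cells stably co-expressing Gα16 and human β1, β2 or β3 receptor, seeded 24 h. Loaded with 2.00 µmol/L Fluo-4 AM in HBSS (BSA, glucose, 250 µmol/L sulfinpyrazone, pH 7.4) for 45 min at 37 °C. Compounds added for 10 min at room temperature, then isoproterenol dispensed. Calcium fluorescence read at ex 485/em 525 nm. IC50 taken from dose-response curves.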
On the technique in general: Calcium assays in cells follow changes in intracellular calcium, usually with a dye or a luminescent sensor.
Target sequence in this assay (P13945 whole entry): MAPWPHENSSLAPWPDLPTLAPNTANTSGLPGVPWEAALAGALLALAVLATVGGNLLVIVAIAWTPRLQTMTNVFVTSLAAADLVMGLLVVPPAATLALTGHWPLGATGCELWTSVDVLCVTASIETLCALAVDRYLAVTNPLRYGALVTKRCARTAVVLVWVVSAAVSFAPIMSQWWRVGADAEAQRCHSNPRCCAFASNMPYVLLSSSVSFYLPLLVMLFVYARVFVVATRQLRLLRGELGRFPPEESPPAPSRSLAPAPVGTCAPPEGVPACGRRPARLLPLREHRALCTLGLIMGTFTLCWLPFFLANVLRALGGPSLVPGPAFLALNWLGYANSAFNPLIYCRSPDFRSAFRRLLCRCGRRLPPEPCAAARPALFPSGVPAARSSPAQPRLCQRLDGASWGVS

In test [2] the target is Beta-3 adrenergic receptor (Mus musculus) (UniProt P25962). In words: Antagonist activity at beta3 adrenergic receptor in mouse 3T3L1 cells assessed as inhibition of isoproterenol-induced lipolysis by measuring glycerol accumulation after 2 hrs. Type of test: functional, cell-based. In outline:
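3T3-L1 preadipocytes were grown on gelatin to confluence, then differentiated with 10 µg/ml insulin, 1 µM dexamethasone and 0.5 mM IBMX for 48 hr, followed by insulin alone for 48 hr. Mature adipocytes were washed and given phenol red-free DMEM with 2% fatty acid-free BSA and 1 µM isoproterenol ± antagonist for 2 hr. Glycerol in cleared medium was read by kit at 550 nm. Mean ± SE, three independent experiments.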

Test [3] is filed under the species Homo sapiens. In words: Selectivity ratio of EC50 for displacement of [125I]iodocyanopindolol for human beta2 adrenergic receptor expressed in CHO dhfr cell membranes to EC50 for displacement of [125I]iodocyanopindolol from human beta3 adrenergic receptor expressed in CHO dhfr cell membranes.
For test [4], the species on record is Homo sapiens. The experiment in a line: Selectivity ratio of EC50 for displacement of [125I]iodocyanopindolol for human beta1 adrenergic receptor expressed in CHO dhfr cell membranes to EC50 for displacement of [125I]iodocyanopindolol from human beta3 adrenergic receptor expressed in CHO dhfr cell membranes. (Displacement assays read how much labelled ligand stays bound in the presence of the test substance.)

Test [5] addresses Beta-2 adrenergic receptor (Homo sapiens, UniProt P07550). In words: Antagonist activity at human beta2 adrenergic receptor expressed in HEK293 cells co-expressing Galpha16 assessed as inhibition of isoproterenol-induced intercellular calcium mobilization pre-incubated for 10 mins before isoproterenol addition by Fluo-4AM dye-based fluorescence assay. Type of test: functional, cell-based. The settings on record: read-out: EC50 (the source's name). In outline:
as §1

The target of test [6] is Beta-1 adrenergic receptor (Homo sapiens, UniProt P08588). The experiment in a line: Antagonist activity at human beta1 adrenergic receptor expressed in HEK293 cells co-expressing Galpha16 assessed as inhibition of isoproterenol-induced intercellular calcium mobilization pre-incubated for 10 mins before isoproterenol addition by Fluo-4AM dye-based fluorescence assay. Type of test: functional, cell-based. The note with it: read-out: EC50 (the source's name). The method in brief: as §1
Sequence of Beta-1 adrenergic receptor (P08588 whole entry): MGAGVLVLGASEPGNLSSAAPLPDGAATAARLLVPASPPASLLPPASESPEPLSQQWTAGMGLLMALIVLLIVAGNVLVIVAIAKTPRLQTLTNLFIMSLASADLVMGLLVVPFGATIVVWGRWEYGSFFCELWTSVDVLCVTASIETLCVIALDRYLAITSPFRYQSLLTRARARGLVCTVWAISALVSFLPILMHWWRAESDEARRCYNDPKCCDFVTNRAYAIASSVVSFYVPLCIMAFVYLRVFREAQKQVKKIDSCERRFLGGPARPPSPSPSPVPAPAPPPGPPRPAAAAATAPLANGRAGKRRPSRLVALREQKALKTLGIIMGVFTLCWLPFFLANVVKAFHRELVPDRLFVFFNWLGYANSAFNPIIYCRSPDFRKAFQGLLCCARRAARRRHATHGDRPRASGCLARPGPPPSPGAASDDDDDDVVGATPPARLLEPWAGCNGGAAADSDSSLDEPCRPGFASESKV

For test [7], the species on record is Homo sapiens. In words: Selectivity index, ratio of EC50 for human beta2 adrenergic receptor to EC50 for human beta3 adrenergic receptor.
Test [8] concerns the target T1, Beta-3 adrenergic receptor. The experiment in a line: Potency index, ratio of EC50 for L-748,337 to EC50 for test compound for antagonist activity at human beta3 adrenergic receptor expressed in HEK293 cells co-expressing Galpha16 assessed as inhibition of isoproterenol-induced intercellular calcium mobilization pre-incubated for 10 mins before isoproterenol addition by Fluo-4AM dye-based fluorescence assay. The format is functional, cell-based.
Target sequence in this assay (P13945 whole entry, looked up): as the sequence (P13945 whole entry) above

The test system of test [9] is Mus musculus. In words: Inhibition of tumor-induced body weight loss in BALB/c mouse xenografted with mouse C26 cells assessed as reduction in body weight at 2.5 mg/kg, ip dosed daily for 13 days (reference value: 8.3%). The format is functional. Set-up: scale not given: the % may be the effect or the level left.
The subject of test [10] is Mus musculus. The experiment in a line: Antilipolytic activity against mouse C26 cells xenografted in BALB/c mouse assessed as reduction in lipolysis of body fat by measuring glycerol content in serum at 2.5 mg/kg, ip dosed daily for 13 days. The format is functional, organism-based.
The species entered for test [11] is Homo sapiens. The experiment in a line: Selectivity index, ratio of EC50 for human beta1 adrenergic receptor to EC50 for human beta3 adrenergic receptor.
The test system of test [12] is Mus musculus. The experiment in a line: Antitumor activity against mouse C26 cells xenografted in BALB/c mouse assessed as decrease in tumor volume at 2.5 mg/kg, ip dosed daily for 13 days. The format is functional, organism-based.

Molecules are shown by their SMILES. Calls of active or inactive are those of the source. The rule behind the calls is not given here.

Sequence of Beta-3 adrenergic receptor (Mus musculus) (P25962 whole entry): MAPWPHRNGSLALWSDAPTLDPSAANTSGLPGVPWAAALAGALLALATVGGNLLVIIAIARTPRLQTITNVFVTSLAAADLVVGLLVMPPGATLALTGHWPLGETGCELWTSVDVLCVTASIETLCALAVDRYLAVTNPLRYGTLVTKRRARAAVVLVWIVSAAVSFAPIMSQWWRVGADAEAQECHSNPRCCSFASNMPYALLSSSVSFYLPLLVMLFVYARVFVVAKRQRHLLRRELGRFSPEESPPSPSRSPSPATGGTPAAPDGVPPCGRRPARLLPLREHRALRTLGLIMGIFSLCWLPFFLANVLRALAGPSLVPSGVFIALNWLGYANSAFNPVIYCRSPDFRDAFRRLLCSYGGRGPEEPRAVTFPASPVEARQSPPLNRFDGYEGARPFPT
Sequence of Beta-2 adrenergic receptor (P07550 whole entry): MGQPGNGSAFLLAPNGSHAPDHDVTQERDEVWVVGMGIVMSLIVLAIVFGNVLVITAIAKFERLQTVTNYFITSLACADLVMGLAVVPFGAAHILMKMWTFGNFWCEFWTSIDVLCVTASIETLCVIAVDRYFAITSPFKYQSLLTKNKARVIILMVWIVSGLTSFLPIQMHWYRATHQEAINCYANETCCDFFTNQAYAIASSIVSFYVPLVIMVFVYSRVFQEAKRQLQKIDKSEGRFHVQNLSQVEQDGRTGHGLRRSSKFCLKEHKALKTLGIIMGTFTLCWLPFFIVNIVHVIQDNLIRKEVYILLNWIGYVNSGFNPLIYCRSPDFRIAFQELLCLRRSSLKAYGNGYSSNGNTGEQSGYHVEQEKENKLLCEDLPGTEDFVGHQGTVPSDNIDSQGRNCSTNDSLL

Turning to `COC(=O)Nc1ccc(NC(=O)Nc2ccc(CCNC[C@H](O)COc3cccc4[nH]ccc34)cc2)cc1`, the IC50 in test [1] was 1.42 nM. Further, the inhibition entry in test [2] was “Active”.

Turning to `CC(=O)NCc1cccc(OC[C@@H](O)CNCCc2ccc(NS(=O)(=O)c3ccccc3)cc2)c1`, the results for the Ratio EC50 in the test filed under Homo sapiens [3] and in the test listed under Homo sapiens [4] were 45 and above 90, respectively. Besides, the inhibition result in test [2] was “Active”.

On to `O=C(Nc1ccc(CCNC[C@H](O)COc2cccc3[nH]ccc23)cc1)Nc1ccccc1F`, for which the IC50 in test [1] came out at 3.58 nM.

Consider `COC(=O)Nc1cccc(NC(=O)Nc2ccc(CCNC[C@H](O)COc3cccc4[nH]ccc34)cc2)c1`, for which the IC50 in test [1] was determined as 1.65 nM.

Take `O=C(Nc1ccc(CCNC[C@H](O)COc2cccc3[nH]ccc23)cc1)NC1CCCCC1`: the IC50 in test [1] is 2.89 nM. Also, in test [2], the inhibition entry was “Active”.

Regarding `O=C(Nc1ccc(CCNC[C@H](O)COc2cccc3[nH]ccc23)cc1)c1ccccc1`, the IC50 in test [5] amounted to 118 nM; in [1], 1.42 nM; in test [6], 36 nM.

`O=C(NCCc1ccccc1)Nc1ccc(CCNC[C@H](O)COc2cccc3[nH]ccc23)cc1`: in test [1], the IC50 is 2.15 nM. Also, in test [2], the inhibition result is “Active”.

With `O=C(Nc1ccc(CCNC[C@H](O)COc2cccc3[nH]ccc23)cc1)Nc1cccc(F)c1`, the IC50 in test [1] came to 2.93 nM.

With `CCCCCC(=O)Nc1cccc(NC(=O)Nc2ccc(CCNC[C@H](O)COc3cccc4[nH]ccc34)cc2)c1`, in test [1], the IC50 is 1.78 nM.

Consider `CCc1ccccc1OC[C@@H](O)CNCCc1ccc(NS(=O)(=O)c2ccccc2)cc1`, for which the figures for the IC50 in test [5], in [1] and in test [6] were 954 nM, 11.1 nM and 299 nM, respectively.

As for `O=C(Nc1ccc(F)cc1)Nc1ccc(CCNC[C@H](O)COc2cccc3[nH]ccc23)cc1`, the IC50 in [1] stood at 2.49 nM. For the same compound, the inhibition entry in [2] was “Active”.

With `CCc1ccccc1OC[C@@H](O)CNCCc1ccc(NC(=O)c2ccccc2)cc1`, the IC50 came to 294 nM in test [5], 7.7 nM in test [1] and 124 nM in test [6].

As for `CCc1ccccc1OC[C@@H](O)CNCCc1ccc(NC(=O)Cc2ccccc2)cc1`, the IC50 was determined as 281 nM in test [5], 8.68 nM in [1] and 36.8 nM in test [6].

On to `CC(=O)NCc1cccc(OC[C@@H](O)CNCCc2ccc(NC(=O)Cc3ccccc3)cc2)c1`, for which the IC50 in [5] turned out to be 15900 nM; in [1], 4.58 nM; in [6], 6200 nM.

`COc1ccccc1NC(=O)Nc1ccc(CCNC[C@H](O)COc2cccc3[nH]ccc23)cc1`: in test [1], the IC50 was 8.44 nM.

For the compound `CC(=O)NCc1cccc(OC[C@@H](O)CNCCc2ccc(NC(=O)c3ccccc3)cc2)c1`, the IC50 stood at 6060 nM in test [5], 7.81 nM in [1] and 100000 nM in test [6].

With `CCCCCC(=O)Nc1ccccc1NC(=O)Nc1ccc(CCNC[C@H](O)COc2cccc3[nH]ccc23)cc1`, the IC50 in test [1] was found to be 2.08 nM.

As to `CC(C)NC(=O)Nc1ccc(CCNC[C@H](O)COc2cccc3[nH]ccc23)cc1`, the IC50 in test [1] was 1.03 nM. The inhibition entry in test [2] was “Active”.

Regarding `CCCCCC(=O)Nc1ccc(NC(=O)Nc2ccc(CCNC[C@H](O)COc3cccc4[nH]ccc34)cc2)cc1`, the IC50 in [1] stood at 10.4 nM.

For `CC(=O)NCc1cccc(OC[C@@H](O)CNCCc2ccc(NS(=O)(=O)Nc3ccccc3)cc2)c1`, the IC50 in test [5] worked out at 8430 nM; in test [1], 3.41 nM; in test [6], 224 nM.

`CCc1ccccc1OC[C@@H](O)CNCCc1ccc(NC(=O)Nc2ccccc2)cc1`: the results for the IC50 in test [5], in test [1] and in test [6] were 1420 nM, 55.5 nM and 426 nM, respectively.

In the case of `COc1cccc(NC(=O)Nc2ccc(CCNC[C@H](O)COc3cccc4[nH]ccc34)cc2)c1`, the IC50 in [1] turned out to be 4.62 nM.

Consider `O=C(Nc1ccccc1)Nc1ccc(CCNC[C@H](O)COc2cccc3[nH]ccc23)cc1`, for which the IC50 in test [5] was 52.2 nM; in test [1] it was 0.512 nM; in [6], 2.88 nM. For the same compound, the Ratio EC50 in the test filed under Homo sapiens [7] is 100; in test [8], 23; in the test filed under Homo sapiens [11], 6. Moreover, in the test with Mus musculus [9], the Activity is listed as 4.6%. Besides, the outcome in the test with Mus musculus [10] and with Mus musculus [12] was Active. Further, the inhibition entry in test [2] is “Active”.

As to `O=C(Cc1ccccc1)Nc1ccc(CCNC[C@H](O)COc2cccc3[nH]ccc23)cc1`, the IC50 in [5] turned out to be 83.1 nM; in test [1] it was 1.09 nM; in test [6] it was 7.64 nM.

Take `COC(=O)Nc1ccccc1NC(=O)Nc1ccc(CCNC[C@H](O)COc2cccc3[nH]ccc23)cc1`: in test [1], the IC50 was 2.62 nM.

Regarding `O=S(=O)(Nc1ccc(CCNC[C@H](O)COc2cccc3[nH]ccc23)cc1)c1ccccc1`, the results for the IC50 in [5], in test [1] and in test [6] were 353 nM, 2.09 nM and 14.8 nM, respectively.

For the compound `CC(=O)NCc1cccc(OC[C@@H](O)CNCCc2ccc(NC(=O)Nc3ccccc3)cc2)c1`, the IC50 stood at 9840 nM in test [5], 4.7 nM in test [1] and 12700 nM in test [6].

For the compound `COc1ccc(NC(=O)Nc2ccc(CCNC[C@H](O)COc3cccc4[nH]ccc34)cc2)cc1`, the IC50 in test [1] turned out to be 1.49 nM. In test [2], the inhibition result was “Active”.
